This passage reports MIC results from ChEMBL document CHEMBL1932990, “Synthesis and antifungal activity of 6,7-bis(arylthio)-quinazoline-5,8-diones and furo[2,3-f]quinazolin-5-ols” (2012).

Values after ≈ are worked out from the molar mass of the structure shown.

For orientation: MIC means the lowest concentration that inhibits growth of the organism. A lower MIC goes with a more susceptible organism.

In the first experiment the test system is Candida albicans. Nature of the experiment: Antifungal activity against Candida albicans Berkout KCCM 50235 after 1 day by twofold broth dilution method. To be noted: Berkout KCCM 50235, 24 h. Format: functional. An outline of the steps: (§1)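 Two-fold broth dilution in modified Sabouraud dextrose broth. Inoculum about 1 × 10⁵ cells/mL. Test agents at final concentrations from 0.2 to 50.0. Incubated at 37 °C, and MIC read after 1 day. Fluconazole and 5-fluorocytosine served as standard agents.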
(In general: In broth dilution the organism is exposed to a series of concentrations in liquid medium.)
In the case of `Cc1ccc(SC2=C(Sc3ccc(C)c(C)c3)C(=O)c3ncncc3C2=O)cc1C`, the lowest concentration to inhibit growth (MIC) was 12.5 µg/mL (≈ 28.9 µM).
For `CCSC1=C(SCC)C(=O)c2ncncc2C1=O`, the MIC was found to be 12.5 µg/mL (≈ 44.6 µM).
In turn, `COc1ccc(SC2=C(Sc3ccc(OC)cc3)C(=O)c3ncncc3C2=O)cc1` registered an MIC of 25 µg/mL (≈ 57.3 µM).
In turn, `CCOC(=O)c1c(N)oc2c1c(Sc1ccc(C)cc1)c(O)c1ncncc12` had an MIC of 3.2 µg/mL (≈ 8.09 µM).
Same read-out and setting: then `CCOC(=O)c1c(N)oc2c1c(Sc1ccc(F)cc1)c(O)c1ncncc12`, with 6.3 µg/mL (≈ 15.8 µM); and `CCOC(=O)c1c(N)oc2c1c(Sc1ccc(Br)cc1)c(O)c1ncncc12`, with 12.5 µg/mL (≈ 27.2 µM).
In turn, `CCOC(=O)c1c(N)oc2c1c(Sc1ccc(OC)cc1)c(O)c1ncncc12` showed an MIC of 12.5 µg/mL (≈ 30.4 µM).
Same read-out and setting: the figure for `Cc1ccc(SC2=C(Sc3ccc(C)cc3)C(=O)c3ncncc3C2=O)cc1` is 12.5 µg/mL (≈ 30.9 µM).
On the same count and under the same terms, the figure for `O=C1C(Sc2ccc(O)cc2)=C(Sc2ccc(O)cc2)C(=O)c2ncncc21` is 3.2 µg/mL (≈ 7.83 µM); for `O=C1C(Sc2ccc(Cl)cc2)=C(Sc2ccc(Cl)cc2)C(=O)c2ncncc21` it is 6.3 µg/mL (≈ 14.1 µM); for `O=C1C(Sc2ccccc2)=C(Sc2ccccc2)C(=O)c2ncncc21` it is 6.3 µg/mL (≈ 16.7 µM).
On the same count and under the same terms, the figure for `O=C1C(Sc2ccccc2F)=C(Sc2ccccc2F)C(=O)c2ncncc21` is 6.3 µg/mL (≈ 15.3 µM); for `COc1ccc(OC)c2ncncc12` it is more than 50 µg/mL.

The next experiment deals with Candida tropicalis. The experiment in a line: Antifungal activity against Candida tropicalis Berkout KCCM 50662 after 1 day by twofold broth dilution method. Format: functional. As to conditions: Berkout KCCM 50662, 24 h. An outline of the steps:
as §1
Compound `Cc1ccc(SC2=C(Sc3ccc(C)c(C)c3)C(=O)c3ncncc3C2=O)cc1C` had an MIC of 12.5 µg/mL (≈ 28.9 µM).
`CCSC1=C(SCC)C(=O)c2ncncc2C1=O` came in with a minimum inhibitory concentration (MIC) of 12.5 µg/mL (≈ 44.6 µM).
On to `COc1ccc(SC2=C(Sc3ccc(OC)cc3)C(=O)c3ncncc3C2=O)cc1`, for which it took 25 µg/mL (≈ 57.3 µM) to inhibit growth (MIC). Against the preceding compound, the MIC is about 2-fold higher.
Take `CCOC(=O)c1c(N)oc2c1c(Sc1ccc(C)cc1)c(O)c1ncncc12`: the minimum inhibitory concentration (MIC) came out at 6.3 µg/mL (≈ 15.9 µM).
In turn, `CCOC(=O)c1c(N)oc2c1c(Sc1ccc(F)cc1)c(O)c1ncncc12` returned an MIC of 3.2 µg/mL (≈ 8.01 µM).
`CCOC(=O)c1c(N)oc2c1c(Sc1ccc(Br)cc1)c(O)c1ncncc12` displayed an MIC of 25 µg/mL (≈ 54.3 µM). Compared with the last compound, the MIC is about 7.8-fold higher.
Compound `CCOC(=O)c1c(N)oc2c1c(Sc1ccc(OC)cc1)c(O)c1ncncc12` showed an MIC of 25 µg/mL (≈ 60.8 µM).
`Cc1ccc(SC2=C(Sc3ccc(C)cc3)C(=O)c3ncncc3C2=O)cc1` gave an MIC of 6.3 µg/mL (≈ 15.6 µM).
On the same count and under the same terms, then `O=C1C(Sc2ccc(O)cc2)=C(Sc2ccc(O)cc2)C(=O)c2ncncc21`, with 3.2 µg/mL (≈ 7.83 µM); and `O=C1C(Sc2ccc(Cl)cc2)=C(Sc2ccc(Cl)cc2)C(=O)c2ncncc21`, with 12.5 µg/mL (≈ 28.1 µM).
In the case of `O=C1C(Sc2ccccc2)=C(Sc2ccccc2)C(=O)c2ncncc21`, it took 6.3 µg/mL (≈ 16.7 µM) to inhibit growth (MIC).
In the case of `O=C1C(Sc2ccccc2F)=C(Sc2ccccc2F)C(=O)c2ncncc21`, the MIC stood at 6.3 µg/mL (≈ 15.3 µM).
With `COc1ccc(OC)c2ncncc12`, the MIC was more than 50 µg/mL.

The next experiment deals with Pichia kudriavzevii. The experiment in a line: Antifungal activity against Candida krusei Berkout KCCM 11655 after 1 day by twofold broth dilution method. Format: functional. To be noted: Berkout KCCM 11655, 24 h. In outline: as §1
On to `Cc1ccc(SC2=C(Sc3ccc(C)c(C)c3)C(=O)c3ncncc3C2=O)cc1C`, for which the MIC amounted to 12.5 µg/mL (≈ 28.9 µM).
As for `CCSC1=C(SCC)C(=O)c2ncncc2C1=O`, the minimum inhibitory concentration (MIC) worked out at 6.3 µg/mL (≈ 22.5 µM).
The compound `COc1ccc(SC2=C(Sc3ccc(OC)cc3)C(=O)c3ncncc3C2=O)cc1` showed an MIC of 3.2 µg/mL (≈ 7.33 µM).
`CCOC(=O)c1c(N)oc2c1c(Sc1ccc(C)cc1)c(O)c1ncncc12` had an MIC of 6.3 µg/mL (≈ 15.9 µM). This MIC lies about 2-fold higher than the previous one.
The same measure, in the same setting: then `CCOC(=O)c1c(N)oc2c1c(Sc1ccc(F)cc1)c(O)c1ncncc12`, with 6.3 µg/mL (≈ 15.8 µM); and `CCOC(=O)c1c(N)oc2c1c(Sc1ccc(Br)cc1)c(O)c1ncncc12`, with 25 µg/mL (≈ 54.3 µM); and `CCOC(=O)c1c(N)oc2c1c(Sc1ccc(OC)cc1)c(O)c1ncncc12`, with 50 µg/mL (≈ 122 µM).
The same measure, in the same setting: the figure for `Cc1ccc(SC2=C(Sc3ccc(C)cc3)C(=O)c3ncncc3C2=O)cc1` is 6.3 µg/mL (≈ 15.6 µM); for `O=C1C(Sc2ccc(O)cc2)=C(Sc2ccc(O)cc2)C(=O)c2ncncc21` it is 25 µg/mL (≈ 61.2 µM); for `O=C1C(Sc2ccc(Cl)cc2)=C(Sc2ccc(Cl)cc2)C(=O)c2ncncc21` it is 3.2 µg/mL (≈ 7.19 µM).
The compound `O=C1C(Sc2ccccc2)=C(Sc2ccccc2)C(=O)c2ncncc21` registered an MIC of 6.3 µg/mL (≈ 16.7 µM).
The compound `O=C1C(Sc2ccccc2F)=C(Sc2ccccc2F)C(=O)c2ncncc21` displayed an MIC of 12.5 µg/mL (≈ 30.3 µM). This MIC is about 2-fold higher than that of the compound before.
On the same count and under the same terms, the figure for `COc1ccc(OC)c2ncncc12` is 50 µg/mL (≈ 263 µM).

The next experiment has as its system Cryptococcus neoformans. Nature of the experiment: Antifungal activity against Cryptococcus neoformans KCCM 50564 after 1 day by twofold broth dilution method. Format: functional. As to conditions: KCCM 50564, 24 h. In outline:
as §1
The compound `Cc1ccc(SC2=C(Sc3ccc(C)c(C)c3)C(=O)c3ncncc3C2=O)cc1C` came in with an MIC of 3.2 µg/mL (≈ 7.4 µM).
On to `CCSC1=C(SCC)C(=O)c2ncncc2C1=O`, for which the MIC is 6.3 µg/mL (≈ 22.5 µM).
As for `COc1ccc(SC2=C(Sc3ccc(OC)cc3)C(=O)c3ncncc3C2=O)cc1`, it took 6.3 µg/mL (≈ 14.4 µM) to inhibit growth (MIC).
On to `CCOC(=O)c1c(N)oc2c1c(Sc1ccc(C)cc1)c(O)c1ncncc12`, for which the lowest concentration to inhibit growth (MIC) was 3.2 µg/mL (≈ 8.09 µM).
The same measure, in the same setting: then `CCOC(=O)c1c(N)oc2c1c(Sc1ccc(F)cc1)c(O)c1ncncc12`, with 3.2 µg/mL (≈ 8.01 µM); and `CCOC(=O)c1c(N)oc2c1c(Sc1ccc(Br)cc1)c(O)c1ncncc12`, with 3.2 µg/mL (≈ 6.95 µM); and `CCOC(=O)c1c(N)oc2c1c(Sc1ccc(OC)cc1)c(O)c1ncncc12`, with 12.5 µg/mL (≈ 30.4 µM).
For `Cc1ccc(SC2=C(Sc3ccc(C)cc3)C(=O)c3ncncc3C2=O)cc1`, the MIC worked out at 50 µg/mL (≈ 124 µM).
As to `O=C1C(Sc2ccc(O)cc2)=C(Sc2ccc(O)cc2)C(=O)c2ncncc21`, the MIC worked out at 12.5 µg/mL (≈ 30.6 µM). Against the preceding compound, the MIC is about 4-fold lower.
`O=C1C(Sc2ccc(Cl)cc2)=C(Sc2ccc(Cl)cc2)C(=O)c2ncncc21` showed an MIC of 6.3 µg/mL (≈ 14.1 µM).
The compound `O=C1C(Sc2ccccc2)=C(Sc2ccccc2)C(=O)c2ncncc21` came in with an MIC of 25 µg/mL (≈ 66.4 µM).
As to `O=C1C(Sc2ccccc2F)=C(Sc2ccccc2F)C(=O)c2ncncc21`, the MIC was found to be 1.6 µg/mL (≈ 3.88 µM).
`COc1ccc(OC)c2ncncc12` displayed an MIC of 50 µg/mL (≈ 263 µM). This MIC lies about 31-fold higher than the previous one.

Another experiment relates to Aspergillus niger. The experiment in a line: Antifungal activity against Aspergillus niger KCTC 1231 after 2 days by twofold broth dilution method. Format: functional. To be noted: KCTC 1231, 48 h. In outline: (§2)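 Two-fold broth dilution in modified Sabouraud dextrose broth. Inoculum about 1 × 10⁵ cells/mL. Test agents at final concentrations from 0.2 to 50.0. Incubated at 37 °C, and MIC read after 2 days. Fluconazole and 5-fluorocytosine served as standard agents.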
As for `Cc1ccc(SC2=C(Sc3ccc(C)c(C)c3)C(=O)c3ncncc3C2=O)cc1C`, 25 µg/mL (≈ 57.8 µM) was the least that counted as inhibitory (MIC).
Compound `CCSC1=C(SCC)C(=O)c2ncncc2C1=O` had an MIC of 3.2 µg/mL (≈ 11.4 µM).
Same read-out and setting: then `COc1ccc(SC2=C(Sc3ccc(OC)cc3)C(=O)c3ncncc3C2=O)cc1`, with 3.2 µg/mL (≈ 7.33 µM).
`CCOC(=O)c1c(N)oc2c1c(Sc1ccc(C)cc1)c(O)c1ncncc12` showed an MIC of 6.3 µg/mL (≈ 15.9 µM).
On the same count and under the same terms, then `CCOC(=O)c1c(N)oc2c1c(Sc1ccc(F)cc1)c(O)c1ncncc12`, with 50 µg/mL (≈ 125 µM); and `CCOC(=O)c1c(N)oc2c1c(Sc1ccc(Br)cc1)c(O)c1ncncc12`, with 6.3 µg/mL (≈ 13.7 µM).
The compound `CCOC(=O)c1c(N)oc2c1c(Sc1ccc(OC)cc1)c(O)c1ncncc12` returned an MIC of 12.5 µg/mL (≈ 30.4 µM).
On to `Cc1ccc(SC2=C(Sc3ccc(C)cc3)C(=O)c3ncncc3C2=O)cc1`, for which the MIC came out at 3.2 µg/mL (≈ 7.91 µM).
In turn, `O=C1C(Sc2ccc(O)cc2)=C(Sc2ccc(O)cc2)C(=O)c2ncncc21` registered an MIC of 25 µg/mL (≈ 61.2 µM).
`O=C1C(Sc2ccc(Cl)cc2)=C(Sc2ccc(Cl)cc2)C(=O)c2ncncc21`: it took 1.6 µg/mL (≈ 3.59 µM) to inhibit growth (MIC).
Take `O=C1C(Sc2ccccc2)=C(Sc2ccccc2)C(=O)c2ncncc21`: the lowest concentration to inhibit growth (MIC) was 6.3 µg/mL (≈ 16.7 µM).
Compound `O=C1C(Sc2ccccc2F)=C(Sc2ccccc2F)C(=O)c2ncncc21` displayed an MIC of 12.5 µg/mL (≈ 30.3 µM). Compared with the last compound, the MIC is about 2-fold higher.
On the same count and under the same terms, then `COc1ccc(OC)c2ncncc12`, with 25 µg/mL (≈ 131 µM).

The subject of a further experiment is Aspergillus flavus. The experiment in a line: Antifungal activity against Aspergillus flavus KCCM 11899 after 2 days by twofold broth dilution method. To be noted: KCCM 11899, 48 h. Format: functional. An outline of the steps: as §2
Turning to `Cc1ccc(SC2=C(Sc3ccc(C)c(C)c3)C(=O)c3ncncc3C2=O)cc1C`, the MIC came out at 12.5 µg/mL (≈ 28.9 µM).
`CCSC1=C(SCC)C(=O)c2ncncc2C1=O`: the MIC was determined as 6.3 µg/mL (≈ 22.5 µM).
The compound `COc1ccc(SC2=C(Sc3ccc(OC)cc3)C(=O)c3ncncc3C2=O)cc1` showed an MIC of 0.8 µg/mL (≈ 1.83 µM). Compared with the last compound, the MIC is about 7.9-fold lower.
`CCOC(=O)c1c(N)oc2c1c(Sc1ccc(C)cc1)c(O)c1ncncc12` came in with an MIC of 6.3 µg/mL (≈ 15.9 µM).
Compound `CCOC(=O)c1c(N)oc2c1c(Sc1ccc(F)cc1)c(O)c1ncncc12` came in with a minimum inhibitory concentration (MIC) of 12.5 µg/mL (≈ 31.3 µM).
Same read-out and setting: then `CCOC(=O)c1c(N)oc2c1c(Sc1ccc(Br)cc1)c(O)c1ncncc12`, with 50 µg/mL (≈ 109 µM).
Regarding `CCOC(=O)c1c(N)oc2c1c(Sc1ccc(OC)cc1)c(O)c1ncncc12`, the minimum inhibitory concentration (MIC) worked out at 12.5 µg/mL (≈ 30.4 µM).
Same read-out and setting: then `Cc1ccc(SC2=C(Sc3ccc(C)cc3)C(=O)c3ncncc3C2=O)cc1`, with 3.2 µg/mL (≈ 7.91 µM); and `O=C1C(Sc2ccc(O)cc2)=C(Sc2ccc(O)cc2)C(=O)c2ncncc21`, with 12.5 µg/mL (≈ 30.6 µM).
The compound `O=C1C(Sc2ccc(Cl)cc2)=C(Sc2ccc(Cl)cc2)C(=O)c2ncncc21` returned an MIC of 3.2 µg/mL (≈ 7.19 µM).
Turning to `O=C1C(Sc2ccccc2)=C(Sc2ccccc2)C(=O)c2ncncc21`, the MIC came to 3.2 µg/mL (≈ 8.5 µM).
The same measure, in the same setting: then `O=C1C(Sc2ccccc2F)=C(Sc2ccccc2F)C(=O)c2ncncc21`, with 12.5 µg/mL (≈ 30.3 µM); and `COc1ccc(OC)c2ncncc12`, with 50 µg/mL (≈ 263 µM).
